Measured values: ChEMBL document CHEMBL3525971 (Drug Metab Dispos, 2011)

Assays:
[1] = Tmax in castrated pig plasma withdrawn from hepatic vein at 0.8 mg/kg administered as intrajejunal dose 20 mins after ketoconazole administration by UPLC-tandem mass spectrometry; format: ADME, organism-based, Sus scrofa; set-up: dose 0.8 mg/kg; conditions: male
In short: (§1)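 Portal, hepatic and femoral vein plasma sampled over 6 h and assayed by UPLC-MS/MS. Tmax read directly from the profiles. Terminal t1/2 calculated as ln2/λz by non- or compartmental analysis; values below LLOQ after Cmax excluded.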

[2] = AUC (0 to 6 hrs) in castrated pig plasma withdrawn from portal vein at 0.8 mg/kg administered as intrajejunal dose by UPLC-tandem mass spectrometry; format: ADME, organism-based, Sus scrofa; set-up: time < 6 hr, dose 0.8 mg/kg; conditions: male
In short: (§2)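 Where ketoconazole was co-dosed, it was given at 10 mg/kg at the same jejunal site 20 min before. Plasma protein-precipitated with acetonitrile and analysed by UPLC-MS/MS (finasteride-d9). AUC0-6h, Cmax and t1/2 (ln2/λz) were derived by non- or compartmental analysis.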

[3] = Apparent half-life of the terminal disposition phase in castrated pig plasma withdrawn from femoral vein at 0.2 mg/kg, iv by UPLC-tandem mass spectrometry; format: ADME, organism-based, Sus scrofa; set-up: dose 0.2 mg/kg, route intravenous; conditions: male, read-out: t1/2 lambda z (converted); in short: as §2
Sus scrofa [4] = assay: Hepatic clearance in castrated pig at 0.8 mg/kg, administered as intrajejunal dose by UPLC-tandem mass spectrometry; format: ADME, organism-based, Liver; set-up: dose 0.8 mg/kg; conditions: in vivo, other
In short: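 Portal and hepatic vein plasma measured 0-6 h by UPLC-MS/MS. Extraction ratio derived from portal versus hepatic concentrations or AUCs; CLH then obtained as EH × liver blood flow 52 ml/min/kg × measured blood/plasma ratio.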

[5] = Tmax in castrated pig plasma withdrawn from femoral vein at 0.8 mg/kg administered as intrajejunal dose by UPLC-tandem mass spectrometry; format: ADME, organism-based, Sus scrofa; set-up: dose 0.8 mg/kg; conditions: male; in short: as §1
[6] = Biliary excretion in castrated pig assessed as fraction of the dose excreted at 0.8 mg/kg administered as intrajejunal dose measured during 6 hrs sampling by UPLC-tandem mass spectrometry; format: ADME, organism-based, Sus scrofa; set-up: dose 0.8 mg/kg; conditions: male, bile, read-out: Drug excretion
[7] = AUC (0 to 6 hrs) in castrated pig plasma withdrawn from femoral vein at 0.8 mg/kg administered as intrajejunal dose by UPLC-tandem mass spectrometry; format: ADME, organism-based, Sus scrofa; set-up: time < 6 hr, dose 0.8 mg/kg; conditions: male; in short: as §2
[8] = Terminal half life in castrated pig plasma withdrawn from hepatic vein at 0.8 mg/kg administered as intrajejunal dose by UPLC-tandem mass spectrometry; format: ADME, organism-based, Sus scrofa; set-up: dose 0.8 mg/kg; conditions: male, read-out: beta t1/2 (converted); in short: as §1
[9] = Ratio of AUC in bile to plasma withdrawn from portal vein in castrated pig at 0.2 mg/kg, iv by UPLC-tandem mass spectrometry; format: ADME, organism-based, Sus scrofa; set-up: dose 0.2 mg/kg, route intravenous; conditions: male, read-out: Ratio AUC
In short: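 Bile collected 0-6 h and weighed; portal and hepatic vein plasma sampled. Analytes quantified by UPLC-MS/MS (finasteride-d9 internal standard, SRM). Bile AUC divided by plasma AUC for each vein.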

[10] = Renal clearance in castrated pig at 0.2 mg/kg, iv by UPLC-tandem mass spectrometry; format: ADME, organism-based, Sus scrofa, Kidney; set-up: dose 0.2 mg/kg, route intravenous; conditions: male, in vivo
In short: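 Urine collected 0-360 min into a closed bag, weighed and frozen at -20°C. […] Doses: iv 0.2 mg/kg bolus via central vein catheter (n=3), or ij 0.8 mg/kg alone or 20 min after ij ketoconazole 10 mg/kg (n=5). Renal clearance derived from the amount excreted in urine over 0-6 h.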

[11] = Cmax in castrated pig plasma withdrawn from femoral vein at 0.8 mg/kg administered as intrajejunal dose by UPLC-tandem mass spectrometry; format: ADME, organism-based, Sus scrofa; set-up: dose 0.8 mg/kg; conditions: male; in short: as §2
[12] = Ratio of AUC in bile to plasma withdrawn from hepatic vein in castrated pig at 0.8 mg/kg administered as intrajejunal dose 20 mins after ketoconazole administration by UPLC-tandem mass spectrometry; format: ADME, organism-based, Sus scrofa; set-up: dose 0.8 mg/kg; conditions: male, read-out: Ratio AUC
In short: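 Bile collected 0-6 h and weighed; portal and hepatic vein plasma sampled. UPLC-MS/MS quantification against finasteride-d9 in SRM mode. Bile/plasma AUC ratio calculated per vein.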

[13] = Cmax in castrated pig plasma withdrawn from portal vein at 0.8 mg/kg administered as intrajejunal dose by UPLC-tandem mass spectrometry; format: ADME, organism-based, Sus scrofa; set-up: dose 0.8 mg/kg; conditions: male; in short: as §2
[14] = Volume of distribution at steady state in castrated pig at 0.2 mg/kg, iv by UPLC-tandem mass spectrometry; format: ADME, organism-based, Sus scrofa; set-up: dose 0.2 mg/kg, route intravenous; conditions: male, in vivo, read-out: Vdss
In short: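 Femoral plasma assayed over 0-6 h by UPLC-MS/MS. CL calculated as dose/AUCVF,0-6h; Vss calculated as MRT × CL, with MRT = AUMC0-6h/AUC0-6h.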

[15] = Oral absorption in human; format: ADME, organism-based; conditions: in vivo
[16] = Apparent half-life of the terminal disposition phase in castrated pig plasma withdrawn from portal vein at 0.2 mg/kg, iv by UPLC-tandem mass spectrometry; format: ADME, organism-based, Sus scrofa; set-up: dose 0.2 mg/kg, route intravenous; conditions: male, read-out: t1/2 lambda z (converted); in short: as §2
[17] = Tmax in castrated pig plasma withdrawn from femoral vein at 0.8 mg/kg administered as intrajejunal dose 20 mins after ketoconazole administration by UPLC-tandem mass spectrometry; format: ADME, organism-based, Sus scrofa; set-up: dose 0.8 mg/kg; conditions: male; in short: as §1
[18] = Terminal half life in castrated pig plasma withdrawn from femoral vein at 0.8 mg/kg administered as intrajejunal dose by UPLC-tandem mass spectrometry; format: ADME, organism-based, Sus scrofa; set-up: dose 0.8 mg/kg; conditions: male, read-out: beta t1/2 (converted); in short: as §1
[19] = Terminal half life in castrated pig plasma withdrawn from portal vein at 0.8 mg/kg administered as intrajejunal dose by UPLC-tandem mass spectrometry; format: ADME, organism-based, Sus scrofa; set-up: dose 0.8 mg/kg; conditions: male, read-out: beta t1/2 (converted); in short: as §1
[20] = Drug excretion in castrated pig urine assessed as unchanged drug level at 0.8 mg/kg administered as intrajejunal dose measured during 6 hrs sampling by UPLC-tandem mass spectrometry; format: ADME, organism-based, Sus scrofa; set-up: dose 0.8 mg/kg; conditions: in vivo, other
[21] = Drug excretion in castrated pig urine assessed as unchanged drug level at 0.8 mg/kg administered as intrajejunal dose 20 mins after ketoconazole administration measured during 6 hrs sampling by UPLC-tandem mass spectrometry; format: ADME, organism-based, Sus scrofa; set-up: dose 0.8 mg/kg; conditions: in vivo, other
[22] = Apparent biliary clearance in castrated pig at 0.2 mg/kg, iv by UPLC-tandem mass spectrometry; format: ADME, organism-based, Sus scrofa, Bile; set-up: dose 0.2 mg/kg, route intravenous; conditions: in vivo
[23] = Terminal half life in castrated pig plasma withdrawn from portal vein at 0.8 mg/kg administered as intrajejunal dose 20 mins after ketoconazole administration by UPLC-tandem mass spectrometry; format: ADME, organism-based, Sus scrofa; set-up: dose 0.8 mg/kg; conditions: male, read-out: beta t1/2 (converted); in short: as §1
[24] = AUC (0 to 6 hrs) in castrated pig plasma withdrawn from hepatic vein at 0.2 mg/kg, iv by UPLC-tandem mass spectrometry; format: ADME, organism-based, Sus scrofa; set-up: time < 6 hr, dose 0.2 mg/kg, route intravenous; conditions: male; in short: as §2
Sus scrofa [25] = assay: Absorption rate constant in castrated pig plasma withdrawn from femoral vein at 0.8 mg/kg administered as intrajejunal dose by UPLC-tandem mass spectrometry; format: ADME, organism-based; set-up: dose 0.8 mg/kg; conditions: in vivo, other
[26] = Cmax in castrated pig plasma withdrawn from femoral vein at 0.8 mg/kg administered as intrajejunal dose 20 mins after ketoconazole administration by UPLC-tandem mass spectrometry; format: ADME, organism-based, Sus scrofa; set-up: dose 0.8 mg/kg; conditions: male; in short: as §2
[27] = AUC (0 to 6 hrs) in castrated pig plasma withdrawn from hepatic vein at 0.8 mg/kg administered as intrajejunal dose 20 mins after ketoconazole administration by UPLC-tandem mass spectrometry; format: ADME, organism-based, Sus scrofa; set-up: time < 6 hr, dose 0.8 mg/kg; conditions: male; in short: as §2
[28] = Apparent half-life of the terminal disposition phase in castrated pig plasma withdrawn from hepatic vein at 0.2 mg/kg, iv by UPLC-tandem mass spectrometry; format: ADME, organism-based, Sus scrofa; set-up: dose 0.2 mg/kg, route intravenous; conditions: male, read-out: t1/2 lambda z (converted); in short: as §2
[29] = Drug excretion in castrated pig urine assessed as fraction of the dose excreted at 0.8 mg/kg administered as intrajejunal dose 20 mins after ketoconazole administration measured during 6 hrs sampling by UPLC-tandem mass spectrometry; format: ADME, organism-based, Sus scrofa; set-up: dose 0.8 mg/kg; conditions: male, read-out: Drug excretion
[30] = AUC (0 to 6 hrs) in castrated pig plasma withdrawn from portal vein at 0.2 mg/kg, iv by UPLC-tandem mass spectrometry; format: ADME, organism-based, Sus scrofa; set-up: time < 6 hr, dose 0.2 mg/kg, route intravenous; conditions: male; in short: as §2
[31] = AUC (0 to 6 hrs) in castrated pig bile at 0.2 mg/kg, iv by UPLC-tandem mass spectrometry; format: ADME, organism-based, Sus scrofa; set-up: time < 6 hr, dose 0.2 mg/kg, route intravenous; conditions: male
[32] = Cmax in castrated pig bile at 0.8 mg/kg administered as intrajejunal dose 20 mins after ketoconazole administration by UPLC-tandem mass spectrometry; format: ADME, organism-based, Sus scrofa; set-up: dose 0.8 mg/kg; conditions: male

Compound: CC(C)(C)NC(=O)[C@H]1CC[C@H]2[C@@H]3CC[C@H]4NC(=O)C=C[C@]4(C)[C@H]3CC[C@]12C [FINASTERIDE]
- Tmax [1]: 1 h
- AUC(0-t) at 6 h [2]: 2.9 µM·h
- half-life [3]: 3.4 h
- CLH (Sus scrofa [4]): 36000 mL/day/kg
- Tmax [5]: 0.9 h
- dose excreted at 6 h [6]: 0.09%
- AUC(0-t) at 6 h [7]: 1.7 µM·h
- half-life [8]: 1.7 h
- Kp [9]: 0.9
- CL renal [10]: 14.4 mL/day/kg
- Cmax [11]: 600 nM
- Kp at 20 min [12]: 6
- Cmax [13]: 2600 nM
- Vd [14]: 0.99 L/kg
- Fa [15]: > 85%
- half-life [16]: 2.6 h
- Tmax [17]: 1.5 h
- half-life [18]: 1.6 h
- half-life [19]: 1.5 h
- Ae [20]: 0.01 µmol
- Ae [21]: 0.04 µmol
- CL(app) [22]: 20.2 mL/day/kg
- half-life [23]: 3.9 h
- AUC(0-t) at 6 h [24]: 0.9 µM·h
- ka (Sus scrofa [25]): 6 h⁻¹
- Cmax [26]: 1200 nM
- AUC(0-t) at 6 h [27]: 4.1 µM·h
- half-life [28]: 3.1 h
- dose excreted [29]: 0.08%
- AUC(0-t) at 6 h [30]: 1.2 µM·h
- AUC(0-t) at 6 h [31]: 1.1 µM·h
- Cmax [32]: 2000 nM
